Data set [1] is described as follows: Plasma protein binding in rat assessed as fraction unbound. The format is ADME, cell-free. In a few lines:
(§1)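 Free fraction in rat plasma measured by ultrafiltration or equilibrium dialysis after incubation with rat plasma.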

In data set [2] the target is T1, Cannabinoid receptor 1 (Homo sapiens, UniProt P21554). As to the kind of experiment: Agonist activity at human CB1 receptor expressed in CHO-K1 cells assessed as inhibition of forskolin-stimulated cAMP level. It is filed as functional, cell-based. In a few lines: (§2)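 Receptor (human or rat CB1 or CB2) expressed in CHO-K1 cells, 1000 cells per well, added to compound and incubated at room temperature for 15 min. Read-out is IC50 with Emax.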
On the technique in general: cAMP levels reflect the balance of adenylyl cyclase and phosphodiesterase activity.

Data set [3] addresses T2, Cannabinoid receptor 2 (Homo sapiens, UniProt P34972). As to the kind of experiment: Agonist activity at human CB2 receptor expressed in CHO-K1 cells assessed as inhibition of forskolin-stimulated cAMP level relative to control. It is filed as functional, cell-based. In a few lines: as §2
In data set [4] the target is T2, Cannabinoid receptor 2. Kind of data set: Agonist activity at human CB2 receptor expressed in CHO-K1 cells assessed as inhibition of forskolin-stimulated cAMP level. It is filed as functional, cell-based. In a few lines:
as §2

Data set [5] concerns the target Cannabinoid receptor 1 (Rattus norvegicus, UniProt P20272). Kind of data set: Agonist activity at rat CB1 receptor expressed in CHO-K1 cells assessed as inhibition of forskolin-stimulated cAMP level. It is filed as functional, cell-based. In a few lines: as §2
Data set [6] is described as follows: Drug level in cerebrospinal fluid of Lewis rat complete Freund's adjuvant-induced hyperalgesia model at 100 mg/kg, po and sc at 120 mins. Set-up: dose 100 mg/kg, route oral. It is filed as ADME, organism-based. The following applies: read-out: Drug uptake. A digest of the protocol: (§3)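 Rats with CFA-induced hyperalgesia dosed orally or subcutaneously at 100 mpk. Naproxen 20 mg/kg and vehicle served as controls. Paw withdrawal threshold read at baseline, after CFA, and post-dose (30, 60 or 120 min). Plasma, brain and CSF drug levels measured at the 60 or 120 min post-dose timepoint.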

In data set [7] the target is T3, Cannabinoid receptor 2 (Rattus norvegicus) (UniProt Q9QZN9).
T3 sequence (whole entry): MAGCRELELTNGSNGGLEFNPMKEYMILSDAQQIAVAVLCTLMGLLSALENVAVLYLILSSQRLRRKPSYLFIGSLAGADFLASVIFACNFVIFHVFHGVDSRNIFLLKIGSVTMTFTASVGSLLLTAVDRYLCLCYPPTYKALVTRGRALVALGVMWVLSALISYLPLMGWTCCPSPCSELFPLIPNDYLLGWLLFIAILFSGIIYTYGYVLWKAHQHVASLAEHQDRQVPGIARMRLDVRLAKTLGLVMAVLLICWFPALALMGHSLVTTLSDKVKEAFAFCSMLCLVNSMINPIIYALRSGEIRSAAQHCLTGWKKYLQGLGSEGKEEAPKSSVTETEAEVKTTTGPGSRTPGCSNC
As to the kind of experiment: Agonist activity at rat CB2 receptor expressed in CHO-K1 cells assessed as inhibition of forskolin-stimulated cAMP level relative to control. The format is functional, cell-based. In a few lines:
as §2

The nature of data set [8]: Plasma protein binding in rat. The format is ADME, cell-free. Conditions: read-out: PPB (converted). A digest of the protocol:
as §1

Data set [9] has as its target T4, Cannabinoid receptor 2 (Rattus norvegicus, UniProt Q9QZN9).
T4 sequence (Q9QZN9 whole entry): T3 sequence (whole entry)
Kind of data set: Agonist activity at rat CB2 receptor expressed in CHO-K1 cells assessed as inhibition of forskolin-stimulated cAMP level. The format is functional, cell-based. A digest of the protocol:
as §2

A short description of data set [10]: Plasma concentration in Lewis rat complete Freund's adjuvant-induced hyperalgesia model at 100 mg/kg, po and sc at 120 mins. It is filed as ADME, organism-based. Set-up: dose 100 mg/kg, route oral. In a few lines:
as §3

Data set [11] concerns Rattus norvegicus. Kind of data set: Analgesic activity in Lewis rat complete Freund's adjuvant-induced hyperalgesia model assessed as reversal in paw withdrawal threshold at 100 mg/kg, po and sc. The format is functional, organism-based. Set-up: dose 100 mg/kg. In a few lines: as §3
Data set [12] in a line: Drug level in brain of Lewis rat complete Freund's adjuvant-induced hyperalgesia model at 100 mg/kg, po and sc at 120 mins. It is filed as ADME, organism-based. Set-up: dose 100 mg/kg, route oral. The following applies: read-out: Drug uptake. A digest of the protocol: as §3
For data set [13], the target named is T1, Cannabinoid receptor 1. As to the kind of experiment: Agonist activity at human CB1 receptor expressed in CHO-K1 cells assessed as inhibition of forskolin-stimulated cAMP level relative to control. It is filed as functional, cell-based. In a few lines:
as §2

Data set [14] has as its target T1, Cannabinoid receptor 1. As to the kind of experiment: Binding affinity to human CB1 receptor.
In data set [15] the target is T2, Cannabinoid receptor 2. Kind of data set: Binding affinity to human CB2 receptor.
Data set [16] deals with Rattus norvegicus. As to the kind of experiment: Neurotoxicity in rat assessed as impairment of motor co-ordination at 100 mg/kg, po by rotarod method. It is filed as toxicity, organism-based. Set-up: dose 100 mg/kg, route oral. The following applies: in vivo. (In general: The rotarod test checks motor coordination on a turning rod.)
Data set [17] addresses Cannabinoid receptor 1 (Rattus norvegicus) (UniProt P20272). Kind of data set: Agonist activity at rat CB1 receptor expressed in CHO-K1 cells assessed as inhibition of forskolin-stimulated cAMP level relative to control. The format is functional, cell-based. In a few lines: as §2
Data set [18] can be described thus: Drug level in brain of Lewis rat complete Freund's adjuvant-induced hyperalgesia at 100 mg/kg, po and sc at 60 mins. The format is ADME, organism-based. Set-up: dose 100 mg/kg, route oral. The following applies: read-out: Drug uptake. In a few lines:
as §3

Data set [19] can be described thus: Plasma concentration in Lewis rat complete Freund's adjuvant-induced hyperalgesia model at 100 mg/kg, po and sc at 60 mins. Set-up: dose 100 mg/kg, route oral. It is filed as ADME, organism-based. In a few lines: as §3
Data set [20] is described as follows: Drug level in cerebrospinal fluid of Lewis rat complete Freund's adjuvant-induced hyperalgesia model at 100 mg/kg, po and sc at 60 mins. The following applies: read-out: Drug uptake. Set-up: dose 100 mg/kg, route oral. It is filed as ADME, organism-based. A digest of the protocol: as §3

The source made the active and inactive calls. A value given as a limit tells only on which side of the number the result lay.

T2 sequence (P34972 whole entry): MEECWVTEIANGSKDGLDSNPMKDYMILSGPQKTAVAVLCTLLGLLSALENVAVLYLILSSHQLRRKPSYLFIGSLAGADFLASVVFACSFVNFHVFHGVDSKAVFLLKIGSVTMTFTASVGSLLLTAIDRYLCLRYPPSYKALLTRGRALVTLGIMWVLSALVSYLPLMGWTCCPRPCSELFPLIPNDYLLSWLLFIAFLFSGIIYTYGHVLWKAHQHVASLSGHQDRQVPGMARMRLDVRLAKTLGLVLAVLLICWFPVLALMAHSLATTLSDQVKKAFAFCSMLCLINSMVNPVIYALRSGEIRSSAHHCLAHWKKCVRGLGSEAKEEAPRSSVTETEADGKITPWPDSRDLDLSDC
T1 sequence (P21554 whole entry): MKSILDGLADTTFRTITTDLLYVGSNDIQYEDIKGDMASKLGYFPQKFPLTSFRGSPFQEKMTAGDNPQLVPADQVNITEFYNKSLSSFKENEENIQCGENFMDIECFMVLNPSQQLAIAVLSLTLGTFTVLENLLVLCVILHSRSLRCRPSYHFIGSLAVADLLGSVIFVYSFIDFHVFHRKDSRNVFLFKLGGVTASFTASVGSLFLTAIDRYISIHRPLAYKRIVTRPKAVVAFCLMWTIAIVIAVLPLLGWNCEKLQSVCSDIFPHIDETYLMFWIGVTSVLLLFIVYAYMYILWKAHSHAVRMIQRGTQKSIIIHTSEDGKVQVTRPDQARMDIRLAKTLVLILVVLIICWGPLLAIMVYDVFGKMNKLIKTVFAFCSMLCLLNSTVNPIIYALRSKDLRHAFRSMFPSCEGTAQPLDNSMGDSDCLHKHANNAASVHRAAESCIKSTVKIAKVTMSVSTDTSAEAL
Chain of Cannabinoid receptor 1 (Rattus norvegicus, UniProt P20272) (P20272 whole entry): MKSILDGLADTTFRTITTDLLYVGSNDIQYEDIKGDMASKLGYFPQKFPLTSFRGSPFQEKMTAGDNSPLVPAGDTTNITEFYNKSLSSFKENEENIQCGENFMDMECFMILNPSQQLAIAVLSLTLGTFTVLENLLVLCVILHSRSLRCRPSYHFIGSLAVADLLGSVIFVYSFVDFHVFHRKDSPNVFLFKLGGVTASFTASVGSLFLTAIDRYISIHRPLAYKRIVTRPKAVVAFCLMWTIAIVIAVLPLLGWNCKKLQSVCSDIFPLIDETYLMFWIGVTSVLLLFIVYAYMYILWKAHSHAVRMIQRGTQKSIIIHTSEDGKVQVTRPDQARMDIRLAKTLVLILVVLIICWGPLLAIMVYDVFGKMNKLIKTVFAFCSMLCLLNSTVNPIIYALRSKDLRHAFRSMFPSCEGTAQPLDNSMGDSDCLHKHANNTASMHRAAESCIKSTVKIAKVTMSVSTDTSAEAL
Chain of Cannabinoid receptor 1 (Rattus norvegicus) (P20272 whole entry): as above

The term IC50 denotes the point on the concentration scale where inhibition reaches its midpoint. For orientation: Emax means the greatest response seen or fitted, relative to the assay's reference. In the case of `O=C(NC(c1ccncc1)c1ccc(F)cc1)c1nc(N2CCC(F)(F)C2)c2cnccn12` (stereo not given), the fraction unbound in data set [1] amounted to 0.03. Further, the IC50 is above 17000 nM in data set [2] and 92 nM in [4]. Also, the Emax in data set [3] worked out at 96%.
Taken in the same sequence, the figures for `C[C@@H](NC(=O)c1nc(N2CCC(F)(F)CC2)c2cnccn12)C(C)(C)C` were 0.06, above 17000 nM, 36 nM and 99%.
On to `O=C(NCC1(CO)CCCC1)c1nc(N2CCOCC2)n2ccccc12`, for which the IC50 in [5] is above 17000 nM; in data set [2] it was above 17000 nM; in data set [9] it was 58 nM; in data set [4], 33 nM. Moreover, the figures for the concentration at 2 h in data set [6], in data set [10] and in data set [12] were 300 nM, 4300 nM and 1300 nM, respectively. The figures for the Emax in data set [7] and in [3] were 87% and 99%, respectively. Besides, the fraction unbound in data set [8] and in data set [1] was 0.16 each time. The result in data set [11] was inactive.
For `CC(C)(C)CNC(=O)c1nc(C2CC2)n2ccccc12`, the fraction unbound in data set [1] came out at 0.05. Further, the IC50 in data set [2] was above 17000 nM; in data set [4], 21 nM. The Emax in data set [3] turned out to be 97%.
In the case of `O=C(NCC1(CO)CCCC1)c1nc(CN2CCC(F)(F)CC2)n2ccccc12`, the figures for the IC50 in data set [2] and in [4] were 68 nM and 3 nM, respectively. Moreover, the Emax in data set [3] worked out at 88%; in [13] it was 99%.
The matching figures for `O=C(c1cccc(Cl)c1Cl)c1nc(CN2CCC(F)(F)CC2)c2ccccn12`: 90 nM, 0.3 nM, 110% and 101%.
As for `O=C(Nc1cccc(C(F)(F)F)n1)c1nc(CN2CCS(=O)(=O)CC2)c2ccccn12`, in [1], the fraction unbound was 0.11. The results for the IC50 in data set [2] and in [4] were 12700 nM and 44 nM, respectively. The Emax in data set [3] amounted to 80%; in [13], 54%.
As for `O=C(NC(C1CC1)C1CC1)c1nc(C2CC2)n2ccccc12`, the fraction unbound in data set [1] stood at 0.03. Besides, the IC50 in data set [2] was above 17000 nM; in data set [4], 7 nM. The Emax in [3] is 99%.
What is called Ki is a measure of affinity in units of concentration, obtained from inhibition or displacement. Higher therefore signals a looser hold on the target. Consider `COc1ccc2c(c1)c(CCN1CCOCC1)c(C)n2C(=O)c1cccc(Cl)c1Cl`, for which the Ki was 2000 nM in data set [14] and 10 nM in data set [15].
`O=C(N[C@H](c1ccccn1)C(F)(F)F)c1nc(N2CCOCC2)n2ccccc12`: the fraction unbound in data set [1] is 0.1. For the same compound, the IC50 in [2] turned out to be 705 nM; in [4] it was 21 nM. For the same compound, the figures for the Emax in [3] and in data set [13] were 97% and 55%, respectively.
With `O=C(c1cccc(Cl)c1Cl)c1nc(CN2CCOCC2)c2ccccn12`, the IC50 in [5] was found to be 1070 nM; in data set [2], 2560 nM; in data set [9], 11 nM; in data set [4], 5 nM. Also, the Activity entry is “Toxic” in data set [16] and “Dose-dependent effect” in data set [11]. The maximal response (Emax) in data set [7] is 87%; in data set [17] it was 104%; in data set [3], 94%; in data set [13] it was 66%. For the same compound, the values for the concentration at 1 h in data set [18], in [19] and in data set [20] were 5400 nM, 4500 nM and 110 nM, respectively. Besides, the fraction unbound in [8] and in data set [1] was 0.24 each time.
On to `O=C(c1cccc(F)c1C(F)(F)F)c1nc(CN2CCOCC2)c2ccccn12`, for which the fraction unbound in data set [1] is 0.03. For the same compound, the figures for the IC50 in data set [2] and in data set [4] were 2230 nM and 0.7 nM, respectively. For the same compound, the figures for the Emax in data set [3] and in [13] were 98% and 97%, respectively.
As to `O=C(Nc1cccc(C(F)(F)F)n1)c1nc(CN2CCC(F)(F)CC2)c2ccccn12`, the values for the IC50 in data set [2] and in data set [4] were 347 nM and 1.7 nM, respectively. Moreover, the Emax in [3] amounted to 98%; in data set [13] it was 100%.
As to `O=C(NC(c1cccnc1)C(F)(F)F)c1nc(N2CCOCC2)c2cnccn12` (stereo not given), the fraction unbound in [1] worked out at 0.25. For the same compound, the IC50 in [2] is above 17000 nM; in data set [4], 69 nM. Also, the Emax in data set [3] came to 98%.
The matching figures for `O=C(N[C@H](c1ccccn1)C(F)(F)F)c1nc(N2CCOCC2)c2cnccn12`: 0.18, above 17000 nM, 139 nM and 94%.

(Values after ChEMBL document CHEMBL1759910, “Imidazopyridine CB2 agonists: optimization of CB2/CB1 selectivity and implications for in vivo analgesic efficacy” (Bioorg Med Chem Lett, 2011).)
